Measured values reported in ChEMBL document CHEMBL1140697, “Synthesis and evaluation in monkey of two sensitive 11C-labeled aryloxyanilide ligands for imaging brain peripheral benzodiazepine receptors in vivo” (J Med Chem, 2008).
Values belong to the molecule of their own block, whether it stands above or below them.

Columns and labels:
[1] = Biodistribution in rhesus monkey plasma free fraction of blood; assay type: ADME, organism-based, Macaca mulatta
Plasma [2] = assay: Drug level in rhesus monkey plasma; assay type: ADME, cell-free, Macaca mulatta
Translocator protein [3] = target: Translocator protein (Rattus norvegicus, UniProt P16257); assay: Binding affinity to PBR in Sprague-Dawley rat mitochondrial tissue
[4] = Binding affinity to PBR in rhesus monkey mitochondrial tissue; design: species or system Macaca mulatta
Procedure, shortened: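 Mitochondrial fractions (rat, rhesus monkey or human) were incubated with [³H]PK 11195 (0.38 nM final) and eight test-ligand concentrations for 2 h at 4 °C. Samples were filtered on PEI-presoaked GF/B filters, washed with ice-cold buffer and counted. Nonspecific binding was taken at the top inhibitor level (0.1–0.3 µM). Triplicate curves were run in two independent experiments. IC₅₀ was converted to K_i by Cheng–Prusoff, using K_D from homologous PK 11195 displacement.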

Translocator protein [5] = target: Translocator protein (Homo sapiens, UniProt P30536); assay: Binding affinity to PBR in human mitochondrial tissue
[6] = Stability in monkey whole blood >30 mins; assay type: ADME, tissue-based, Macaca mulatta; conditions: rhesus monkey, read-out: Stability
Procedure, shortened: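 The radioligand was incubated with monkey blood for >30 min. Radioactivity extracted from the plasma was analysed by radio-HPLC to give the percentage of unchanged radioligand, reported as mean ± SD.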

[7] = Stability in sodium phosphate buffer at pH 7.4 after 2.5 hrs; assay type: physicochemical; conditions: read-out: Stability
Procedure, shortened: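 Radioligand stored in 0.15 M sodium phosphate buffer, pH 7.4, for 2.5 h; radiochemical stability measured by radio-HPLC as percent of radioactivity remaining as unchanged radioligand; n = 4.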

Plasma [8] = assay: Biodistribution in rat plasma at 1.43 mCi, iv after 30 mins; assay type: ADME, organism-based; conditions: in vivo, 0.5 h
Procedure, shortened: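 Rats received the ¹¹C-radioligand iv with varying carrier mass (µg/kg) and were sampled 30 min later. Plasma and brain homogenate were extracted into acetonitrile and analysed by reverse-phase radio-HPLC (C18; MeOH/H₂O/Et₃N, 1.5 mL/min), reporting % radioactivity as unchanged radioligand. Extraction recovery was recorded. Replicate HPLC analyses were run on one sample per rat.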

Plasma [9] = assay: Drug level in rhesus monkey plasma assessed as cell distribution; assay type: ADME, cell-free, Macaca mulatta
[10] = Lipophilicity, log D of the compound; assay type: physicochemical; conditions: octanol/water
Procedure, shortened: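 The ¹¹C-ligand (~300 µCi) in saline with 5% ethanol was mixed with sodium phosphate buffer (0.15 M, pH 7.4). Six 1 mL aliquots were each vortexed 1 min with buffer-pre-equilibrated n-octanol, centrifuged 1 min, and 200 µL of each phase was γ-counted. Aqueous counts were corrected by radio-HPLC for the unchanged fraction. LogD = log(cpm octanol/corrected cpm aqueous); mean ± SD of six determinations.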

[11] = target: Sodium-dependent serotonin transporter (Homo sapiens) (UniProt P31645); assay: Binding affinity to SERT receptor at 10 uM; conditions: tested as the 11C-labelled form
Procedure, shortened: (§1)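 Run through the NIMH Psychoactive Drug Screening Program (PDSP) broad receptor screen. The test ligand was used at 10 µM, and the read-out was percent displacement of the reference radioligand from each site.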

[12] = target: Sodium-dependent dopamine transporter (Homo sapiens) (UniProt Q01959); assay: Binding affinity to DAT receptor at 10 uM; conditions: tested as the 11C-labelled form; procedure, shortened: as §1
[13] = target: Sodium-dependent noradrenaline transporter (Homo sapiens) (UniProt P23975); assay: Binding affinity to NET receptor at 10 uM; conditions: tested as the 11C-labelled form; procedure, shortened: as §1
[14] = target: 5-hydroxytryptamine receptor 1A (Homo sapiens) (UniProt P08908); assay: Binding affinity to 5HT1A at 10 uM; conditions: tested as the 11C-labelled form; procedure, shortened: as §1
[15] = target: 5-hydroxytryptamine receptor 1B (Homo sapiens) (UniProt P28222); assay: Binding affinity to 5HT1B at 10 uM; conditions: tested as the 11C-labelled form; procedure, shortened: as §1
[16] = target: 5-hydroxytryptamine receptor 1D (Homo sapiens) (UniProt P28221); assay: Binding affinity to 5HT1D at 10 uM; conditions: tested as the 11C-labelled form; procedure, shortened: as §1
[17] = target: 5-hydroxytryptamine receptor 1E (Homo sapiens) (UniProt P28566); assay: Binding affinity to 5HT1E at 10 uM; conditions: tested as the 11C-labelled form; procedure, shortened: as §1
[18] = target: 5-hydroxytryptamine receptor 2A (Homo sapiens) (UniProt P28223); assay: Binding affinity to 5HT2A at 10 uM; conditions: tested as the 11C-labelled form; procedure, shortened: as §1
[19] = target: 5-hydroxytryptamine receptor 2B (Homo sapiens) (UniProt P41595); assay: Binding affinity to 5HT2B at 10 uM; conditions: tested as the 11C-labelled form; procedure, shortened: as §1
[20] = target: 5-hydroxytryptamine receptor 2C (Homo sapiens) (UniProt P28335); assay: Binding affinity to 5HT2C at 10 uM; conditions: tested as the 11C-labelled form; procedure, shortened: as §1
[21] = target: 5-hydroxytryptamine receptor 3A (Homo sapiens) (UniProt P46098); assay: Binding affinity to 5HT3 at 10 uM; conditions: tested as the 11C-labelled form; procedure, shortened: as §1
[22] = target: 5-hydroxytryptamine receptor 5A (Homo sapiens) (UniProt P47898); assay: Binding affinity to 5HT5A at 10 uM; conditions: tested as the 11C-labelled form; procedure, shortened: as §1
[23] = target: 5-hydroxytryptamine receptor 6 (Homo sapiens) (UniProt P50406); assay: Binding affinity to 5HT6 at 10 uM; conditions: tested as the 11C-labelled form; procedure, shortened: as §1
[24] = target: 5-hydroxytryptamine receptor 7 (Homo sapiens) (UniProt P34969); assay: Binding affinity to 5HT7 at 10 uM; conditions: tested as the 11C-labelled form; procedure, shortened: as §1
[25] = target: Alpha-1A adrenergic receptor (Homo sapiens) (UniProt P35348); assay: Binding affinity to adrenergic alpha-1A at 10 uM; conditions: tested as the 11C-labelled form; procedure, shortened: as §1
[26] = target: Alpha-1B adrenergic receptor (Homo sapiens) (UniProt P35368); assay: Binding affinity to adrenergic alpha-1B at 10 uM; conditions: tested as the 11C-labelled form; procedure, shortened: as §1
[27] = target: Beta-1 adrenergic receptor (Homo sapiens) (UniProt P08588); assay: Binding affinity to adrenergic […] at 10 uM; conditions: tested as the 11C-labelled form; procedure, shortened: as §1
[28] = target: Beta-2 adrenergic receptor (Homo sapiens) (UniProt P07550); assay: Binding affinity to adrenergic beta-2 at 10 uM; conditions: tested as the 11C-labelled form; procedure, shortened: as §1
[29] = target: Beta-3 adrenergic receptor (Homo sapiens) (UniProt P13945); assay: Binding affinity to adrenergic beta-3 at 10 uM; conditions: tested as the 11C-labelled form; procedure, shortened: as §1
[30] = target: D(1A) dopamine receptor (Homo sapiens) (UniProt P21728); assay: Binding affinity to dopamine receptor D1 at 10 uM; conditions: tested as the 11C-labelled form; procedure, shortened: as §1
[31] = target: D(2) dopamine receptor (Homo sapiens) (UniProt P14416); assay: Binding affinity to dopamine receptor D2 at 10 uM; conditions: tested as the 11C-labelled form; procedure, shortened: as §1
[32] = target: D(3) dopamine receptor (Homo sapiens) (UniProt P35462); assay: Binding affinity to dopamine receptor D3 at 10 uM; conditions: tested as the 11C-labelled form; procedure, shortened: as §1
[33] = target: D(4) dopamine receptor (Homo sapiens) (UniProt P21917); assay: Binding affinity to dopamine receptor D4 at 10 uM; conditions: tested as the 11C-labelled form; procedure, shortened: as §1
[34] = target: Histamine H1 receptor (Homo sapiens) (UniProt P35367); assay: Binding affinity to histamine H1 receptor at 10 uM; conditions: tested as the 11C-labelled form; procedure, shortened: as §1
[35] = target: Histamine H2 receptor (Homo sapiens) (UniProt P25021); assay: Binding affinity to histamine H2 receptor at 10 uM; conditions: tested as the 11C-labelled form; procedure, shortened: as §1
[36] = target: Histamine H4 receptor (Homo sapiens) (UniProt Q9H3N8); assay: Binding affinity to histamine H4 receptor at 10 uM; conditions: tested as the 11C-labelled form; procedure, shortened: as §1
[37] = target: Histamine H3 receptor (Homo sapiens) (UniProt Q9Y5N1); assay: Binding affinity to histamine H3 receptor at 10 uM; conditions: tested as the 11C-labelled form; procedure, shortened: as §1
[38] = target: Muscarinic acetylcholine receptor M2 (Homo sapiens) (UniProt P08172); assay: Binding affinity to muscarinic receptor M2 receptor at 10 uM; conditions: tested as the 11C-labelled form; procedure, shortened: as §1
[39] = target: Muscarinic acetylcholine receptor M5 (Homo sapiens) (UniProt P08912); assay: Binding affinity to muscarinic receptor M5 receptor at 10 uM; conditions: tested as the 11C-labelled form; procedure, shortened: as §1
[40] = target: Alpha-2A adrenergic receptor (Homo sapiens) (UniProt P08913); assay: Binding affinity to adrenergic alpha-2A at 10 uM; conditions: tested as the 11C-labelled form; procedure, shortened: as §1
[41] = target: Alpha-2B adrenergic receptor (Homo sapiens) (UniProt P18089); assay: Binding affinity to adrenergic alpha-2B at 10 uM; conditions: tested as the 11C-labelled form; procedure, shortened: as §1
[42] = target: Alpha-2C adrenergic receptor (Homo sapiens) (UniProt P18825); assay: Binding affinity to adrenergic alpha-2C at 10 uM; conditions: tested as the 11C-labelled form; procedure, shortened: as §1
Alpha-2C adrenergic receptor (Homo sapiens), sequence (P18825 whole entry): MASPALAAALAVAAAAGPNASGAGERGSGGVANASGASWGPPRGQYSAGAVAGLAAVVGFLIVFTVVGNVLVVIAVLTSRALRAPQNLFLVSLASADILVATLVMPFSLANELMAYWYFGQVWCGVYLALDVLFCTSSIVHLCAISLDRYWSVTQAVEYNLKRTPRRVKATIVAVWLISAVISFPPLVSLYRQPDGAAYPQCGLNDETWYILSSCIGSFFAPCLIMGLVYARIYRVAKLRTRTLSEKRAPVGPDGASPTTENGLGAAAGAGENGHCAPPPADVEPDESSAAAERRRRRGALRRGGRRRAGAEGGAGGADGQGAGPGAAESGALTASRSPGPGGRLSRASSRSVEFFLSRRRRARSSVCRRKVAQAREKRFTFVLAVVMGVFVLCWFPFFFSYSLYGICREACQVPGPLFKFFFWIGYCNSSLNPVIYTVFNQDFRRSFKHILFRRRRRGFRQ

5-hydroxytryptamine receptor 5A (Homo sapiens), sequence (P47898 whole entry): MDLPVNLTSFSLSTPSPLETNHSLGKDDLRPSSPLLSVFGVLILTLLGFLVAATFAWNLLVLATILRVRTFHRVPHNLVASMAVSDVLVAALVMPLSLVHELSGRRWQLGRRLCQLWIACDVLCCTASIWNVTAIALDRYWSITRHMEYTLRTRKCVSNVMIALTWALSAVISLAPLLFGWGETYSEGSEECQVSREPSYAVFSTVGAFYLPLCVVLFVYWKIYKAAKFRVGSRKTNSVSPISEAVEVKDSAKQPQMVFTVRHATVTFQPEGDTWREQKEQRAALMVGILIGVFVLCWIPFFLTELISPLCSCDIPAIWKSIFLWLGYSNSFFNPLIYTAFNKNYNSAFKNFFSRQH
Beta-2 adrenergic receptor (Homo sapiens), sequence (P07550 whole entry, looked up): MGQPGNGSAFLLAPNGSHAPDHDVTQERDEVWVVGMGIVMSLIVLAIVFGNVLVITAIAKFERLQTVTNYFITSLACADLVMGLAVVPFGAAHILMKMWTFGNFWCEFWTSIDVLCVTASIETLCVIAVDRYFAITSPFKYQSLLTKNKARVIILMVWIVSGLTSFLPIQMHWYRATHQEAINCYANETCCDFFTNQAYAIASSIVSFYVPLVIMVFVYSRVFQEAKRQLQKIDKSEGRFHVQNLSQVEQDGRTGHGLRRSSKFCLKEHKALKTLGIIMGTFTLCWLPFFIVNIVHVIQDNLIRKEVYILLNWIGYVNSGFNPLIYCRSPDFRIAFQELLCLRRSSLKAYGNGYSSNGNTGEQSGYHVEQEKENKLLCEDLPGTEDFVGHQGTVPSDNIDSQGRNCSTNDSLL
Sodium-dependent dopamine transporter (Homo sapiens), sequence (Q01959 whole entry): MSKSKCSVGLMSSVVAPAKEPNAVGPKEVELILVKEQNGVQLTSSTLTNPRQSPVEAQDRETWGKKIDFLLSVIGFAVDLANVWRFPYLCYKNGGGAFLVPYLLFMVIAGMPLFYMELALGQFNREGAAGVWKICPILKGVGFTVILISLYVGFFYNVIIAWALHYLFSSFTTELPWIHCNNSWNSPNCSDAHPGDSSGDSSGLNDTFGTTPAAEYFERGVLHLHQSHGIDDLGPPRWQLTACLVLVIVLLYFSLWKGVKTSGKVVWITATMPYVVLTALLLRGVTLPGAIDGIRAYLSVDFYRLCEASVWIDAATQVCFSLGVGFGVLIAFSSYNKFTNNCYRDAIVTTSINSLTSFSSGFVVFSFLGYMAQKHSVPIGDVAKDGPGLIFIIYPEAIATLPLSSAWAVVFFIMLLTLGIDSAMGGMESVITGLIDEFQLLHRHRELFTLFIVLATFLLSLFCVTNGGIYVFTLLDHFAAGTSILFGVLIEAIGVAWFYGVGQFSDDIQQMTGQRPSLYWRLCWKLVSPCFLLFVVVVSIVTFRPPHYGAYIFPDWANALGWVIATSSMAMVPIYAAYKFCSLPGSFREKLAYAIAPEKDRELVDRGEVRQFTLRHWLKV
5-hydroxytryptamine receptor 2B (Homo sapiens), sequence (P41595 whole entry): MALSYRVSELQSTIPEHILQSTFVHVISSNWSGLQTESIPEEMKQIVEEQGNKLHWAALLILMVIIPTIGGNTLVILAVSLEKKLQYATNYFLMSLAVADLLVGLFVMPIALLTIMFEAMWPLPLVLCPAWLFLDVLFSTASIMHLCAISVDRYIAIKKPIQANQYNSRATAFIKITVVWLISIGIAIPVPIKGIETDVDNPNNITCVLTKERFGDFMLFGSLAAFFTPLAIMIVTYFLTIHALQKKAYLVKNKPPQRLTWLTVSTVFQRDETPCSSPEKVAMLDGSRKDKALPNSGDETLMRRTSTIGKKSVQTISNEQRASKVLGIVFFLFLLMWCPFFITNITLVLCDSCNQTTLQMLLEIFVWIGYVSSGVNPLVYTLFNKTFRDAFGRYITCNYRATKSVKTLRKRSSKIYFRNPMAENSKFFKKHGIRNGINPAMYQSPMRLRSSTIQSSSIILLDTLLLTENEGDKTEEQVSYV
Beta-1 adrenergic receptor (Homo sapiens), sequence (P08588 whole entry, looked up): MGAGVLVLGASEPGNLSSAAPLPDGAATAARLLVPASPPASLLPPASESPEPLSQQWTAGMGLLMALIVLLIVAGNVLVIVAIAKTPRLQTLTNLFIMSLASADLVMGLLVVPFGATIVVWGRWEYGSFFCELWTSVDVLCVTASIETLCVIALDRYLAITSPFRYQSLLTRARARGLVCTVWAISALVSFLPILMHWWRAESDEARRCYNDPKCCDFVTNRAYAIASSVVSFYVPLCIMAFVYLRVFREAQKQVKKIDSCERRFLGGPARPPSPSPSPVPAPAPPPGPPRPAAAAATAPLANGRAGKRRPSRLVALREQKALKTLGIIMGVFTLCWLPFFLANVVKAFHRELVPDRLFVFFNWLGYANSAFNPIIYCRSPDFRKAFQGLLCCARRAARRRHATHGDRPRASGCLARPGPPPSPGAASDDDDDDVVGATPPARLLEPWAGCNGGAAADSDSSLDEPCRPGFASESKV
D(2) dopamine receptor (Homo sapiens), sequence (P14416 whole entry): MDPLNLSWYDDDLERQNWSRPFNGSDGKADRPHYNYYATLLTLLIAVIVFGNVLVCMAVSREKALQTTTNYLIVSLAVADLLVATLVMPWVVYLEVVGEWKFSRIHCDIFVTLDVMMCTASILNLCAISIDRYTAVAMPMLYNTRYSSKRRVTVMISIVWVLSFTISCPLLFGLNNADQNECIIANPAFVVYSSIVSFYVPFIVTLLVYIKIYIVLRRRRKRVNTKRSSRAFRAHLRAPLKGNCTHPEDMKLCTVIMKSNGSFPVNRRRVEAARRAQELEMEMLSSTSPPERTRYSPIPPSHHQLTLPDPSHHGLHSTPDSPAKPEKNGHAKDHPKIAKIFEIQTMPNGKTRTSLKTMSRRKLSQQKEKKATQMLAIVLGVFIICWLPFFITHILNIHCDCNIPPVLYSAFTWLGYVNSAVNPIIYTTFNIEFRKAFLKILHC
5-hydroxytryptamine receptor 1B (Homo sapiens), sequence (P28222 whole entry): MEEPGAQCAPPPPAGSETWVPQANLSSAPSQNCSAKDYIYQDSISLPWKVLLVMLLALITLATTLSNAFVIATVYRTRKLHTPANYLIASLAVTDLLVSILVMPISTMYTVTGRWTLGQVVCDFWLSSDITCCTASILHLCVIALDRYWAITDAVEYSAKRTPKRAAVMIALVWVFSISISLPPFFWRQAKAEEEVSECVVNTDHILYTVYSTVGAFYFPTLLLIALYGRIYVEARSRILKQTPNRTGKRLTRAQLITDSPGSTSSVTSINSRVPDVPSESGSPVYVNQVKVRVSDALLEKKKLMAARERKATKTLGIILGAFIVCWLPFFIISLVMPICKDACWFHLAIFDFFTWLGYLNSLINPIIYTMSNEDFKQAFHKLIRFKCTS
5-hydroxytryptamine receptor 1D (Homo sapiens), sequence (P28221 whole entry): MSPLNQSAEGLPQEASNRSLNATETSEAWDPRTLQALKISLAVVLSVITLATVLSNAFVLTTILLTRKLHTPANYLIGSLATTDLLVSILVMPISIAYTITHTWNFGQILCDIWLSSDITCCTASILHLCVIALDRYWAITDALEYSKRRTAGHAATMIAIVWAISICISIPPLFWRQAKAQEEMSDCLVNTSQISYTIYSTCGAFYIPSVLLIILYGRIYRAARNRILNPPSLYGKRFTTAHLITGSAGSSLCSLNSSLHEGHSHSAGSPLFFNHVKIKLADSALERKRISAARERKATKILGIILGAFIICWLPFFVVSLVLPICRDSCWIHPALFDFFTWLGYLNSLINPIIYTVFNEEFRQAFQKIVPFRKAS
5-hydroxytryptamine receptor 6 (Homo sapiens), sequence (P50406 whole entry): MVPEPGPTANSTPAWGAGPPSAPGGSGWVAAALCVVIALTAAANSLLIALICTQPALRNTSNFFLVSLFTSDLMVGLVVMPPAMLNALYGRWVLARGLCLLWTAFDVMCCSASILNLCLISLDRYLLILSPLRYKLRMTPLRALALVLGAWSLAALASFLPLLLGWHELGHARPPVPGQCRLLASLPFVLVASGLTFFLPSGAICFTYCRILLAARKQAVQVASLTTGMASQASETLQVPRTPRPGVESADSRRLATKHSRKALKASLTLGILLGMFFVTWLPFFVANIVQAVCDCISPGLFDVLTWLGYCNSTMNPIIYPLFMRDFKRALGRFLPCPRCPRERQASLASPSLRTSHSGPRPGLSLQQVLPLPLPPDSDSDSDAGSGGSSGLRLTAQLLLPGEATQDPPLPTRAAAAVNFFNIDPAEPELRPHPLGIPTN
Muscarinic acetylcholine receptor M2 (Homo sapiens), sequence (P08172 whole entry): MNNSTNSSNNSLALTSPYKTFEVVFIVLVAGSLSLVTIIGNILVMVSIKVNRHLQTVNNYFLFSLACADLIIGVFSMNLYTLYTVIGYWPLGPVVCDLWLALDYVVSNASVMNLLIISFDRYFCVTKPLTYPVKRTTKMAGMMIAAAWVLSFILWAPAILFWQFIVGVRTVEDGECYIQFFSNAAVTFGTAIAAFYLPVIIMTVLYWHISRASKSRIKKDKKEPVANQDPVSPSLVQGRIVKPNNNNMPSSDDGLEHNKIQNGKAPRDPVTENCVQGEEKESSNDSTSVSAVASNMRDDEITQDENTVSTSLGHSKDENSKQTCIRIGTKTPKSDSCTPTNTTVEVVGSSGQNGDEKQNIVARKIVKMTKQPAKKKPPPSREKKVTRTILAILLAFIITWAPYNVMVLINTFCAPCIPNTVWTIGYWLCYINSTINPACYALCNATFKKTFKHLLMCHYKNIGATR

fraction unbound [1]: 0.0015
Drug uptake (Plasma [2]): 36.7%
Ki (Translocator protein [3]): 97.8 pM
Ki [4]: 254 pM
Ki (Translocator protein [5]): 1400 pM
remaining at 0.5 h [6]: 96.5%
remaining at 2.5 h [7]: 99.9%
Drug uptake (Plasma [8]): 3.4%
Drug uptake (Plasma [9]): 63.3%
logD [10]: 3.9
SMILES: CC(=O)N(Cc1ccccc1C(=O)O[11CH3])c1ccccc1Oc1ccccc1

Activity [11]: < 50%
Activity [12]: < 50%
Activity [13]: < 50%
Activity [14]: < 50%
Activity [15]: < 50%
Activity [16]: < 50%
Activity [17]: < 50%
Activity [18]: < 50%
Activity [19]: < 50%
Activity [20]: < 50%
Activity [21]: < 50%
Activity [22]: < 50%
Activity [23]: < 50%
Activity [24]: < 50%
Activity [25]: < 50%
Activity [26]: < 50%
Activity [27]: < 50%
Activity [28]: < 50%
Activity [29]: < 50%
Activity [30]: < 50%
Activity [31]: < 50%
Activity [32]: < 50%
Activity [33]: < 50%
Activity [34]: < 50%
Activity [35]: < 50%
Activity [36]: < 50%
Activity [37]: < 50%
Activity [38]: < 50%
Activity [39]: < 50%
Activity [40]: < 50%
Activity [41]: < 50%
Activity [42]: < 50%
SMILES: COc1ccccc1CN(C(C)=O)c1cnccc1Oc1ccccc1
